Experiments:
Settings in all cases: stereoisomer not certain
UniProt A2ATE5 = molecular target: T1, UniProt A2ATE5
T1 sequence (whole entry): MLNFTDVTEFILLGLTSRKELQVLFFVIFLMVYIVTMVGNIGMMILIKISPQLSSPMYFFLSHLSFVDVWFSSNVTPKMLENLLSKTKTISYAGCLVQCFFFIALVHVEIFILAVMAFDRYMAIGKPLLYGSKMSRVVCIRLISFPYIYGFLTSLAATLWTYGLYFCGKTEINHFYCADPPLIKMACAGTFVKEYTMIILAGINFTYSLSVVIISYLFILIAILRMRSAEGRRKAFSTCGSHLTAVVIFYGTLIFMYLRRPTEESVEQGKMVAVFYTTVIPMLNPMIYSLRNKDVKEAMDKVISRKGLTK
Method in brief: (§1)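 Whether a receptor–molecule pair is responsive (active) rests on the original authors' judgment that its measured signal was statistically different from baseline. Pairs without that judgment are non-responsive (inactive). Sources used varied assay methods, commonly transient luciferase assays in mammalian cell lines.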

UniProt A2AVB0 = molecular target: T2, UniProt A2AVB0
T2 sequence (whole entry): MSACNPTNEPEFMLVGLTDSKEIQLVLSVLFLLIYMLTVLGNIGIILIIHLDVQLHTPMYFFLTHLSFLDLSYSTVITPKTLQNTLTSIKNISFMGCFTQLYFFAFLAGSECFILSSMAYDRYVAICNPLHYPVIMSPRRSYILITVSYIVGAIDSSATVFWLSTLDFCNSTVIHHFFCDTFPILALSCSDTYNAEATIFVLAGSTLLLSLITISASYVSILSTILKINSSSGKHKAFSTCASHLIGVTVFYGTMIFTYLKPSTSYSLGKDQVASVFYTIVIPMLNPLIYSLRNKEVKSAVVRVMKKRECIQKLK
Method in brief: as §1

UniProt A2AVB5 = molecular target: T3, UniProt A2AVB5
T3 sequence (whole entry): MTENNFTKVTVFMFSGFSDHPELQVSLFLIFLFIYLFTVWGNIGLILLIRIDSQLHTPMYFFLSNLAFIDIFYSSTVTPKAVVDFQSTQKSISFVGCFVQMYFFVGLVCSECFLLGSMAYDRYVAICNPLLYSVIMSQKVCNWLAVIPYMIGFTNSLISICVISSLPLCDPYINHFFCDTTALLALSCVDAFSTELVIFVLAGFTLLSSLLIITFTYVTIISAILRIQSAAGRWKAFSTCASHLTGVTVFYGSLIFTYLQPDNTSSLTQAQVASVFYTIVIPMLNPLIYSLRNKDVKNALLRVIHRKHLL
Method in brief: as §1

UniProt B2RVX8 = molecular target: T4, UniProt B2RVX8
T4 sequence (whole entry): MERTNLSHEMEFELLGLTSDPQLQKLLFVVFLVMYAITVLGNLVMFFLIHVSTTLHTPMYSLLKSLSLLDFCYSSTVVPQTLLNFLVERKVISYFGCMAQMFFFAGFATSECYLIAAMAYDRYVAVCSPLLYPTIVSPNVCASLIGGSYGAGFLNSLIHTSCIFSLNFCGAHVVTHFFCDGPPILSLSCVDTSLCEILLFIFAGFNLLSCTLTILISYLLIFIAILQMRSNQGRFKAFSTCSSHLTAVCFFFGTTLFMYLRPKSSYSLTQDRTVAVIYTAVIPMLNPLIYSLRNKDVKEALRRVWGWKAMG
Method in brief: as §1

UniProt E9PVX1 = molecular target: T5, UniProt E9PVX1
T5 sequence (whole entry): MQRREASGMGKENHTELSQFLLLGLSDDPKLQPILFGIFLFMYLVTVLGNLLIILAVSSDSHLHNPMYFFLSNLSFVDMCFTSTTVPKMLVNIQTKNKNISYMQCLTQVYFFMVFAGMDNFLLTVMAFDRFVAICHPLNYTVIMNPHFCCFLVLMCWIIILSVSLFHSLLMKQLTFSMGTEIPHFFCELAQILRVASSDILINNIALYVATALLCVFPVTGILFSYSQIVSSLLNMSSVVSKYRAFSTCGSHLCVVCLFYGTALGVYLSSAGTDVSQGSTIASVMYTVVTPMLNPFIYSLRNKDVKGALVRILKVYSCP
Method in brief: as §1

UniProt E9PX47 = molecular target: T6, UniProt E9PX47
T6 sequence (whole entry): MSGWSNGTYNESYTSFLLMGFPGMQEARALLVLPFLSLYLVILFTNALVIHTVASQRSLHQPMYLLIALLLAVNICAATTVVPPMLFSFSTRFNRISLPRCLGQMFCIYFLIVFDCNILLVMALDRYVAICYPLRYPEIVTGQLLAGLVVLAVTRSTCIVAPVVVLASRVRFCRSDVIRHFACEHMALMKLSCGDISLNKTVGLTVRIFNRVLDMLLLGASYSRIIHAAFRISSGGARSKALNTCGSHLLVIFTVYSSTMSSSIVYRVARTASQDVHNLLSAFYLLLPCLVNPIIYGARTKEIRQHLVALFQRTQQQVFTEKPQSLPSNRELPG
Method in brief: as §1

Measured: odorant receptor agonist call;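 note: active if original authors judged signal statistically different from baseline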

CCCCCCCC(C)=O
not listed: UniProt E9PX47
inactive: all other assays above

O=C(c1ccccc1)c1ccccc1
not listed: UniProt E9PX47
inactive: all other assays above

CC(C)=CCCC(C)=CCO
not listed: UniProt E9PX47
inactive: all other assays above

CCCCCC(=O)CC
not listed: UniProt E9PX47
inactive: all other assays above

CCCCCCCCCCO
not listed: UniProt E9PX47
inactive: all other assays above

CCCCCCCCCO
inactive: all assays above

CCCCC(=O)CC
not listed: UniProt E9PX47
inactive: all other assays above

CCC(=O)O
not listed: UniProt E9PX47
inactive: all other assays above

C=CCOC(=O)CCCCCC
not listed: UniProt E9PX47
inactive: all other assays above

CCCCCCCCS
not listed: UniProt E9PX47
inactive: all other assays above

CCCCC(C)=O
not listed: UniProt E9PX47
inactive: all other assays above

CCCCCCCCCS
not listed: UniProt E9PX47
inactive: all other assays above

CCCC(=O)C(C)=O
not listed: UniProt E9PX47
inactive: all other assays above

COc1cc(C(=O)O)ccc1O
not listed: UniProt E9PX47
inactive: all other assays above

CCCCCCOC(C)=O
not listed: UniProt E9PX47
inactive: all other assays above

O=C1Cc2ccccc2O1
not listed: UniProt E9PX47
inactive: all other assays above

CCCCCCCCO
inactive: all assays above

From the M2OR odorant receptor database
